# Results from ChEMBL document CHEMBL3085648, “Enhancement of kinase selectivity in a potent class of arylamide FMS inhibitors” (Bioorg Med Chem Lett, 2013).
# What was measured:
# [1] = molecular target: Mast/stem cell growth factor receptor Kit (Homo sapiens, UniProt P10721); experiment: Inhibition of KIT (unknown origin)
# Liver microsome = experiment: (§1) Metabolic stability in human liver microsomes assessed as compound remaining after 10 mins; format: ADME; details: microsomes, 10 min
# Method in brief: (§2)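 Compound was incubated with human, mouse or rat liver microsomal preparations. Stability is the percent of compound remaining after 10 min.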
# Mus musculus = experiment: Inhibition of CSF-1-induced c-fos gene expression in mouse spleen at 20 mg/kg, po after 6 hrs; format: functional
# Method in brief: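 In the mouse pharmacodynamic model, compound was given orally. Spleen c-fos mRNA induced by an iv injection of CSF-1 was measured 6 or 8 h after dosing.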
# [2] = Metabolic stability in rat liver microsomes assessed as compound remaining after 10 mins; format: ADME; details: read-out: Stability; method in brief: as §2
# [3] = as §1; format: ADME; details: liver microsomes, read-out: Stability; method in brief: as §2
# [4] = Volume of distribution in Sprague-Dawley rat at 1 mg/kg, iv; format: ADME, organism-based; set-up: dose 1 mg/kg, route intravenous; details: in vivo
# [5] = Cmax in Sprague-Dawley rat at 5 mg/kg, po; format: ADME, organism-based; set-up: dose 5 mg/kg, route oral; details: in vivo
# [6] = Terminal half life in Sprague-Dawley rat at 5 mg/kg, po; format: ADME, organism-based; set-up: dose 5 mg/kg, route oral; details: in vivo, read-out: beta t1/2 (converted)
# [7] = AUC in Sprague-Dawley rat at 5 mg/kg, po; format: ADME, organism-based; set-up: dose 5 mg/kg, route oral; details: plasma
# [8] = Oral bioavailability in Sprague-Dawley rat at 5 mg/kg; format: ADME, organism-based; details: in vivo
# [9] = Systemic clearance in Sprague-Dawley rat at 1 mg/kg, iv; format: ADME, organism-based; set-up: dose 1 mg/kg, route intravenous; details: in vivo
# [10] = Tmax in Sprague-Dawley rat at 5 mg/kg, po; format: ADME, organism-based; set-up: dose 5 mg/kg, route oral; details: in vivo
# Rattus norvegicus [11] = experiment: Toxicity in Sprague-Dawley rat assessed as body weight loss at 40 mg/kg, po bid after 4.5 days relative to vehicle-treated control; format: organism-based; set-up: dose 40 mg/kg, route oral; details: in vivo, 108 h
# Method in brief: (§3)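 Female Sprague–Dawley rats (150–200 g) were dosed orally bid for 4 days with vehicle (n = 4) or 10–40 mg/kg (n = 3), as a solution at 6 ml/kg in 20% HPβCD. A final dose was given on day 5 and rats were sacrificed 2 h later. Plasma drug level, body weight versus vehicle controls and blood reticulocytes were assessed.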
# Rattus norvegicus [12] = experiment: Toxicity in Sprague-Dawley rat at 40 mg/kg, po bid after 4.5 days; format: organism-based; set-up: dose 40 mg/kg, route oral; details: in vivo, 108 h; method in brief: as §3
# [13] = Plasma concentration in Sprague-Dawley rat at 40 mg/kg, po bid administered for 5 days measured 2 hrs post last dose; format: ADME, organism-based; set-up: dose 40 mg/kg, route oral; method in brief: as §3
# [14] = Plasma concentration in Sprague-Dawley rat at 10 mg/kg, po bid administered for 5 days measured 2 hrs post last dose; format: ADME, organism-based; set-up: dose 10 mg/kg, route oral; method in brief: as §3
# [15] = Metabolic stability in mouse liver microsomes assessed as compound remaining after 10 mins; format: ADME, Microsome; details: liver microsomes, read-out: Stability; method in brief: as §2
# Rattus norvegicus [16] = experiment: Toxicity in Sprague-Dawley rat assessed as blood reticulocyte level at 40 mg/kg, po bid after 4.5 days; format: organism-based; set-up: dose 40 mg/kg, route oral; details: in vivo, 108 h; method in brief: as §3
# Mast/stem cell growth factor receptor Kit, sequence (P10721 whole entry): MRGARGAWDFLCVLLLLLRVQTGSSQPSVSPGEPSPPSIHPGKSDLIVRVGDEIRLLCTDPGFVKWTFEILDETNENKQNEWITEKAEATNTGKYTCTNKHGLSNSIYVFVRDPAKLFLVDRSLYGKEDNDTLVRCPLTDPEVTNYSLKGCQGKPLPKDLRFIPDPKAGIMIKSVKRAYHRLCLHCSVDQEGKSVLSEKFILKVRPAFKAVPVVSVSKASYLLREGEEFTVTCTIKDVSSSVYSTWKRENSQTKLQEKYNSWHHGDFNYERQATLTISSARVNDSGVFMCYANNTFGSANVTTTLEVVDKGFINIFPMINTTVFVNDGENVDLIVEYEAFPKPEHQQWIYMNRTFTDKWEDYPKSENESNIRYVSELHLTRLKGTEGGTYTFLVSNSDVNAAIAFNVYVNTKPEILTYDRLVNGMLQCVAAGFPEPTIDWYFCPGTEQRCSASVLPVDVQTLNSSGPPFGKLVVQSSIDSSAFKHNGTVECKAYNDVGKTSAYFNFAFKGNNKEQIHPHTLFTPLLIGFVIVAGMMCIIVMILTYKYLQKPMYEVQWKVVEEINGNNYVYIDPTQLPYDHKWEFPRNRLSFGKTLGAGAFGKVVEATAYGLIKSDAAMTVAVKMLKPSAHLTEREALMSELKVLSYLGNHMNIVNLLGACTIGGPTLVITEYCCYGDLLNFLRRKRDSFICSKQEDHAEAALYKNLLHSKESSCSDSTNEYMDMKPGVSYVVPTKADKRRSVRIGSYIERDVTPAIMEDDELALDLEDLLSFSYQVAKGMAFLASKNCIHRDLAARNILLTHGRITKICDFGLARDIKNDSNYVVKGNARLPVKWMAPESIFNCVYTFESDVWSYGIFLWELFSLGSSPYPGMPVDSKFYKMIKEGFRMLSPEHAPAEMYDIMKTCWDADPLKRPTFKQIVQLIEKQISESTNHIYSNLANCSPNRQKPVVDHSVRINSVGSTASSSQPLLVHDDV
smiles,measurement,setting,value
CC(=O)N1CCN(C(C)(C)c2ccc(NC(=O)c3nc(C#N)c[nH]3)c(C3=CCC(C)(C)CC3)c2)CC1,IC50,[1],0.04 µM
same,Stability,Liver microsome,ND(Insoluble)
COCCNCC(C)(C)c1ccc(NC(=O)c2nc(C#N)c[nH]2)c(C2=CCC(C)(C)CC2)c1,IC50,[1],0.11 µM
same,inhibition in vivo at 20 mg/kg,Mus musculus,0%
same,remaining at 10 min,[2],39%
same,remaining at 10 min,[3],35%
CC1(C)CC=C(c2cc(C(C)(C)N3CCN(CCO)CC3)ccc2NC(=O)c2nc(C#N)c[nH]2)CC1.Cl,Vd,[4],7.6 L/kg
same,Cmax,[5],210 nM
same,half-life,[6],6.5 h
same,AUC,[7],690 ng·h/mL
same,bioavailability,[8],31%
same,clearance,[9],34 mL/min/kg
same,Tmax,[10],2.8 h
CC1(C)CC=C(c2cc(C(C)(C)N3CCN(CCO)CC3)ccc2NC(=O)c2nc(C#N)c[nH]2)CC1,Activity,Rattus norvegicus [11],Non-toxic
same,Activity,Rattus norvegicus [12],Non-toxic
same,concentration at 2 h,[13],5160 nM
same,remaining at 10 min,[2],63%
same,remaining at 10 min,[3],110%
same,concentration at 2 h,[14],680 nM
same,remaining at 10 min,[15],98%
same,Activity,Rattus norvegicus [16],Non-toxic
